ATG4B inh: blocks human ATG4B protease cleavage of LC3 substrate; 340,000 tested, 0.51% active; Q9Y4P1; inhibition, % at 8.33 µM; AID 504462; ATG4B cleavage of LC3-PLA2, NBD-HPC fluorescence, 1 h; in the data active means inhibition above about 40%
Target sequence (Q9Y4P1 whole entry, looked up): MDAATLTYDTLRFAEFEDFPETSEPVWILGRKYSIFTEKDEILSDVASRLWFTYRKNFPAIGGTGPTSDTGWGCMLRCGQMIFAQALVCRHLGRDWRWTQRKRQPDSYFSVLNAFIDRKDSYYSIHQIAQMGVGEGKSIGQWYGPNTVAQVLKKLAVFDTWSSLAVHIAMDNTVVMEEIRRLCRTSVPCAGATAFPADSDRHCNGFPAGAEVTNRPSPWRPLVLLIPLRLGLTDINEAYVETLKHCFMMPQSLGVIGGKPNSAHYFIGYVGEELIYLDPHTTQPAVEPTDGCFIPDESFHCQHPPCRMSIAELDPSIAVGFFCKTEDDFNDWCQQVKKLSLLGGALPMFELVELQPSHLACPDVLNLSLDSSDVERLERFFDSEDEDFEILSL
B2AR ag: agonists of human beta-2 adrenergic receptor inducing internalization; Am2.2-beta2AR cells, FAP receptor internalization, flow cytometry; 340,000 tested, 0.43% active; response, % (concentration not given with the values);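 active means response above a set limit, near 3 SD of response in nonfluorescent compounds, cut at about 42% in these data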
MEKK2 mut-MEK5: signal of MEK5 binding to mutant human MEKK2 PB1 domain; bead flow cytometry, Alexa488-MEK5 binding to MEKK2 mutant; percent response, % at 10 µM; 290,000 tested, 0.35% active; AID 1530; in the data active means percent response above about 24%, passing the limit was not always enough
Dynein transport: dynein cargo transport inhibition. 3617.4 mouse cells, GR-EGFP nuclear translocation imaging; test concentration mostly 20 µM; stimulated with dexamethasone, 1 µM; stronger effect = lower value. z-score, hits read low. 220,000 tested, 0.47% active;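 active means plate z-score of nuclear minus cytoplasmic receptor signal below a set negative limit, without overly bright fluorescence or cell loss, cut at about -3.5 in these data, passing the limit was not always enough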;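 further: z-score of nuclear minus cytoplasmic ring GR-EGFP intensity difference per well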
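Buffer or medium: tet-free, stripped-serum medium; Also added: dexamethasone, 1.0 µM final; Technique: high-content fluorescence imaging after fixation; Times: 48 h induction, 1 h compound, 30 min dex at 37 °C; Read-out: per-cell GR-EGFP intensity, nucleus versus surrounding cytoplasmic ring, well-averaged.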
MEKK3 PB1 HTS: MEKK3-MEK5 PB1 interaction, increase or decrease; Q99759; AID 1529; binding response (% of control), % at 10 µM; bead-based flow cytometry, Alexa488-MEK5 binding to MEKK3; actives lie on both sides; 0 = blocked by unlabeled MEK5, 100 = vehicle; 290,000 tested, 1.4% active;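 active means binding response more than 3 SD above or below the average of its plate-row segment, actives on both sides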;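 further: Alexa488 bead fluorescence after subtracting the streptavidin-only scavenger bead signal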
MEKK2 WT-MEK5: raises or lowers MEK5 binding to wildtype human MEKK2 PB1 domain; binding response (% of control), % at 10 µM; bead flow cytometry, Alexa488-MEK5 binding to MEKK2 WT; actives lie on both sides; AID 1531; 290,000 tested, 1.1% active; Q9Y2U5; in the data active means binding response below about 67% or above about 130%
Beta2AR ag CP1: activates human beta-2 adrenergic receptor. 1,100 tested, 25% active. shares compounds with B2AR ag. percent response (surface receptor), % at 10 µM. Am2.2-beta2AR cells, FAP surface receptor, flow cytometry; stronger effect = lower value;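 active means surface receptor percent response at or below 58%, roughly 3 SD from nonfluorescent compounds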
B2AR FAP counter: fluorescence artifact in beta-2AR agonist FAP counterscreen | shares compounds with B2AR ag | Am2.2 cells, FAP fluorogen flow cytometry; stronger effect = lower value | 1,100 tested, under 10 active | calls only at 10 µM;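 active means percent response below a set limit in fluorescence channel 1 and below 50% in channel 8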
ATG4B conf: ATG4B (human) inhibition, single-dose confirmed | AID 504757 | inhibition, % at 8.33 µM | shares compounds with ATG4B inh | ATG4B protease fluorescent substrate cleavage assay | 320 tested, 92% active; in the data active means inhibition above about 39%
PLA2 ctr: counter-screen for ATG4B inhibitors: human phospholipase A2. AID 588402. 1,600 tested, 66% active. shares compounds with ATG4B inh. inhibition, % at 8.33 µM. purified PLA2, NBD-C6-HPC fluorescence, 45 min; in the data active means inhibition above about 50%
Target sequence (P04054 whole entry, looked up): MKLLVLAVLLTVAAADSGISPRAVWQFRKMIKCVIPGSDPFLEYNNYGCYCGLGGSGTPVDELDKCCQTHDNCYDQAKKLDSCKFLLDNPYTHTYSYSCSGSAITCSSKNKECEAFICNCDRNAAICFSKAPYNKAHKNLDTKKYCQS
Starred values were filed as active, the others as inactive; i = inactive; / = no result given. Compounds with a hit are over-represented: about 2.9% of the library has one in this group of screens.

SMILES	ATG4B inh	B2AR ag	MEKK2 mut-MEK5	Dynein transport	MEKK3 PB1 HTS	MEKK2 WT-MEK5	Beta2AR ag CP1	B2AR FAP counter	PLA2 ctr	others
C=CCn1c(SCc2nc3scc(-c4ccccc4)c3c(=O)[nH]2)nnc1-c1ccccc1F	46*	0	-2	1.6	99	97	/	/	42	ATG4B conf=62*
Cc1nn(-c2ccccc2[N+](=O)[O-])c(=O)c2ccccc12	3	-3	6	0.13	106	106	/	/	/
COc1ccc(OC)c(NC(=O)c2nnn(Cc3ccccc3C)c2N)c1	60*	7	-1	-0.27	108	100	/	/	64*
Cc1nn(C)c(C)c1/C=C(/C(=O)C(C)(C)C)n1cncn1	1	-6	-19	-1.8	90	97	/	/	/
OC(CNCc1cccc(Cl)c1)c1ccccc1 (stereo not drawn)	12	-8	-3	1.3	92	96	115	i	/
O=C1OC(c2ccccc2)(c2ccc(O)cc2)c2ccccc21 (stereo not drawn)	-4	43*	/	/	/	/	77	i	/
N#Cc1c(N2CCCC2)nc(N)c2c(N)nc(N3CCCC3)cc12	74*	46*	3	3	104	105	83	i	40	ATG4B conf=26
CCOc1ccccc1CN1CCC(n2nccc2NC(=O)CCc2ccccc2)CC1	7	-11	16	/	104	122	/	/	/
CCCN1CCN(CCCNC(=O)c2ccc3c(c2)NC(=O)c2ccccc2S3)CC1	2	6	3	/	101	109	/	/	/
OC(CNC1Cc2ccccc2C1)c1ccccc1 (stereo not drawn)	2	-10	12	/	109	111	123	i	/
COc1ccccc1Nc1cc2cc(Br)ccc2c(=O)[nH]1	66*	-4	2	/	100	101	/	/	5
Cc1cccc(-c2nnc(SCc3nc4ccccc4[nH]3)n2Cc2ccco2)c1	4	-4	4	1.8	104	102	116	i	/
Cc1ccc(CNC(=O)c2ccc(N3CCC4(CC3)CC(c3ccccc3)=NO4)c(NC(=O)c3ccc(Br)cc3)c2)cc1	-2	-5	-8	/	98	85	/	/	/
Cc1ccc2[nH]c(=O)c(CN(Cc3cccs3)Cc3nnnn3Cc3ccccc3)cc2c1	52*	-1	1	-0.0011	102	97	/	/	65*
NC(=O)CC(NC(=O)Cc1ccc(Cl)cc1)c1ccc(NCCCN2CCCC2=O)c([N+](=O)[O-])c1 (stereo not drawn)	7	26	-8	/	100	96	66	i	/
CN(c1ccccc1)S(=O)(=O)c1cccc(C(=O)Nc2cccc(C(=O)NC3CC3)c2)c1	-20	51*	/	/	/	/	13*	i	/
CCc1sc(N(C(=O)Cc2ccccc2)c2ccccc2)nc1-c1ccccc1	1	7	-5	-1.3	95	95	/	/	/
O=c1c2ccccc2nc(SCc2cn3ccsc3n2)n1-c1ccccc1F	66*	-13	-6	0.31	91	95	/	/	72*
COc1ccc(NS(=O)(=O)c2cccc(NC(=O)NC3CCCCC3)c2)cc1	54*	-15	0	0.43	100	120	/	/	65*
Cc1ccc2oc(C(=O)Nc3c(C)n(C)n(-c4ccccc4)c3=O)c(C)c2c1	/	/	/	-0.083	/	/	/	/	/
COc1ccc(NC(=O)CN(C)C(=O)c2ccc3c(c2)OCCO3)cc1	1	-5	/	/	/	/	/	/	/
COc1ccc(C2c3c(ncn(CCCO)c3=N)Oc3ccc4ccccc4c32)cc1OC (stereo not drawn)	-15	-6	15	0.36	98	118	/	/	/
CCOc1ccc(C(=O)C2CCN(CC(=O)Nc3ccccc3N3CCOCC3)CC2)cc1	44*	13	3	-0.25	100	97	/	/	34	ATG4B conf=65*
CC(=O)c1cc2c(cc1NC(=O)CCc1c(C)nc3ncnn3c1C)OCO2	-10	-2	/	/	/	/	/	/	/
Cc1ccc(C(=O)CC(=O)c2cc(Cl)ccc2O)cc1	46*	11	3	-0.013	99	97	/	/	47	ATG4B conf=72*
SMILES	ATG4B inh	B2AR ag	MEKK2 mut-MEK5	Dynein transport	MEKK3 PB1 HTS	MEKK2 WT-MEK5	Beta2AR ag CP1	B2AR FAP counter	PLA2 ctr	others
COc1ccc(C)cc1N1C(=N)/C(=C2/Nc3ccccc3S2)C(c2ccccc2)C1=O (stereo not drawn)	50*	45*	-1	-3.6*	95	97	85	i	29
Cc1nc([N+](=O)[O-])c(C(=O)OCc2ccccc2Br)n1C	-4	2	-2	-1.5	101	100	/	/	/
O=C(c1ccc(OC2CCN(Cc3ccc(C(F)(F)F)cc3)CC2)cc1)N1CCCCC1	41*	62*	-4	/	99	99	8.5*	i	51*
COc1ccccc1N1CCN(C2CC(=O)N(c3ccc(F)cc3)C2=O)CC1 (stereo not drawn)	-4	-9	12	/	107	110	/	/	/
Fc1ccc(CNC(=S)Nc2cccc(Cl)c2)cc1	61*	-1	-2	1.4	79	95	/	/	67*
COc1ccc(Nc2cc(C(=O)NCCCN3CCN(C)CC3)c3ccccc3n2)cc1	-4	47*	12	-6.9	108	127	86	i	/
Cc1ccc(C2=Nc3ccc(Br)cc3C(c3ccncc3)=NN2)cc1	44*	-4	2	-0.46	103	93	/	/	49
CC(CO)Nc1nc(SCc2ccccc2)nc2sc3c(c12)CCC3 (stereo not drawn)	83*	4	-2	-0.092	98	97	/	/	91*
COc1ccc(NC(=O)Nc2cccc3c2O[C@H](CN(C)S(=O)(=O)c2c(C)noc2C)[C@@H](C)CN([C@H](C)CO)C3=O)cc1	-17	3	/	/	/	/	/	/	/
CCOC(=O)c1c(NC(=O)CN2C(=O)NC3(CCC(C)CC3)C2=O)sc(C(=O)N(C)C)c1C (stereo not drawn)	-7	0	/	/	/	/	/	/	/
O=C(NCCCc1ccncc1)C1CCC(=O)N(CCc2cccc(F)c2)C1 (stereo not drawn)	15	1	-1	/	101	104	/	/	/
COc1ccc(C(=O)c2ccccc2)cc1	0	25	-3	1.2	97	96	/	/	/
CC(=O)Nc1cc(C(=O)OC(C(=O)c2ccccc2)c2ccccc2)ccc1C (stereo not drawn)	2	121*	/	-0.33	/	/	22*	i	/
